Measurements from ChEMBL document CHEMBL1142845, “Synthesis, stability, and implications of phosphothioate agonists of sphingosine-1-phosphate receptors” (Bioorg Med Chem Lett, 2005).
Several values for one entry are separate records, joined by “and”; a condition that tells them apart may be missing. Equal entries are not always repeated.

Assay: Effective concentration required for [35S]GTP-gamma-S binding towards Sphingosine 1-phosphate receptor G-protein complex expressed in HEK293T cells
Assay type: functional, cell-based, Homo sapiens
Details: hek-293t
Method in brief: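 Agonist-stimulated [35S]GTPγS binding was measured on individual S1P receptor–G-protein complexes overexpressed in HEK293T cells. EC50 values were taken from ligand-dependent binding, and efficacy was expressed as a percentage of the S1P maximal effect at each receptor.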

| EC50 | SMILES |
| --- | --- |
| 20 nM | CCCCCCCCc1ccc(NC(=O)[C@@H](N)[C@@H](C)OP(=O)(O)O)cc1 |
| 910 nM and 2800 nM and 8700 nM | CCCCCCCCc1ccc(CC[C@@H](N)CO)cc1 |
| 1700 nM and 490 nM | CCCCCCCCc1ccc(NC(=O)[C@@H](N)[C@@H](C)O)cc1 |
